Screens (PubChem BioAssay)
WT yeast gro inh: growth inhibition of WT yeast, mitochondrial fusion screen | inhibition, % at 10 µM | 190,000 tested, 2.1% active | mitochondrial fusion phenotypic screen, WT strain; in the data active means inhibition above about 58%; tested in S. cerevisiae
RAM inhibit: yeast RAM network inhibition; S. cerevisiae dse1pr::URA3 reporter, 5-FOA growth OD615, 2 d; analog-sensitive cbk1-as2 kinase mutant strain; inhibition, % at 50 µM; 190,000 tested, 1.8% active;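 active means inhibition above a set limit, 3 SD over mean compound inhibition, cut at about 8.4% in these data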;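 further: inhibition rescues growth on 5-FOA so higher OD means more RAM inhibition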
ABCB1 block: inhibitors of human ABCB1 transporter, ABCG2 counter-screen; CCRF-Adr cells, JC-1 efflux, flow cytometry; 190,000 tested, 0.067% active; inhibition, % at 6.6 µM; in the data active means inhibition above about 40%;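 further: higher value means more JC-1 retained so stronger ABCB1 efflux block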
ABCG2 inh: blocks JC-1 efflux by human ABCG2 transporter; inhibition, % at 6.6 µM; 190,000 tested, 0.1% active; IgMXP3 cells, flow cytometry; Q9UNQ0;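 active means inhibition above 80%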
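Test system: IgMXP3 cells (ABCG2) mixed with DDAO far-red-labelled CCRF-Adr cells (ABCB1). Reagent: JC-1 transporter substrate. Compound dosing: single test compound dose, 6.6 µM final. Times: 10 min compound exposure, 25 °C. Detection: flow cytometry of retained JC-1 fluorescence. Read-out basis: efflux inhibition in percent versus controls. Controls: nicardipine and DMSO wells.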
L major viab: inhibitors of Leishmania major promastigote growth; Leishmania major promastigotes, resazurin fluorescence viability; inhibition, % at 10 µM; 200,000 tested, 9% active; AID 1063; in the data active means inhibition above about 50%;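 further: promastigotes grown with compound for 44 hours at 28 °C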
L major 1uM: L. major promastigote growth inhibition, 1 uM repeat; shares compounds with L major viab; resazurin fluorescence, 48 h; inhibition, % at 1 µM; 1,100 tested, 13% active; AID 1258;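 active means inhibition above about 50% in both repeat tests, limit read from the data; inconclusive means one repeat under the set limit, the other over it; inactive means both repeats under the set limit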
ABCB1 confirm: confirmation of human ABCB1 transporter inhibitors, ABCG2 counter-screen; 270 tested, 7% active; shares compounds with ABCG2 inh; CCRF-Adr cells, JC-1 efflux, flow cytometry; inhibition, % at 6.6 µM;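 active means inhibition of pump activity above 50%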
ABCG2 single pt: inhibits human ABCG2 efflux, confirmed at single point; shares compounds with ABCG2 inh; IgMXP3 cells, JC-1 efflux, flow cytometry; inhibition, % at 6.6 µM; 270 tested, 6% active; AID 1453;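 active means inhibition above 50%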
IgMXP3 fluor: counter-screen for ABCG2 inhibitors: compound fluorescence in IgMXP3 cells | compound autofluorescence 488/530 nm, flow; hits give high values | fluorescence at 6.6 µM | shares compounds with ABCG2 inh | 270 tested, 30% active | AID 1480;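 active means fluorescence in ABCG2-expressing cells above the plate's control-well mean plus 3 SD, cut at about 15 in these data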
CCRF-Adr fluor: CCRF-Adr autofluorescence flag for ABCB1 confirmation; shares compounds with ABCG2 inh; CCRF-Adr cells, compound autofluorescence 488/530 nm, flow cytometry; hits give high values; fluorescence at 6.6 µM; 270 tested, 30% active; AID 1483;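 active means fluorescence beyond the plate control mean plus 3 SD, with a fluorescence-to-maximum score over 2, cut at about 25 in these data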
Hits are given with their value; – = inactive; ? = inconclusive; · = no result given. The list is not random: actives were taken first. Their share in the collection is about 12%.

SMILES	WT yeast gro inh	RAM inhibit	ABCB1 block	ABCG2 inh	L major viab	L major 1uM	others
CCc1ccc(/C=C(/C#N)C(N)=S)cc1	–	–	–	–	50	–
Cc1nc2ccc(Cl)cc2c(-c2ccccc2)c1C(=O)O	–	–	–	–	–	·
CCC1(CC)C(=O)N(Cc2ccccc2)C(=O)N(Cc2ccccc2)C1=O	–	–	–	–	82	?
COCCNC(=O)c1ccc(N2CC3CC(C2)c2cccc(=O)n2C3)c([N+](=O)[O-])c1 (centres undefined)	–	–	–	–	–	·
O=P(Nc1cccnc1)(Oc1ccccc1)Oc1ccccc1	–	–	–	–	93	–
OC1/C(=C/c2ccccc2C(F)(F)F)N2CCC1CC2 (centres undefined)	–	–	–	–	–	·
COC(=O)[C@@H]1[C@@H](C(=O)OC)C2(c3ccccc3-c3ccccc32)N(c2ccc(Cl)cc2)N1C#N	–	–	–	–	74	57
CCn1cc(/C=c2/sc3n(c2=O)C2c4ccccc4OC(C)(N=3)C2C(=O)OC)c(C)n1 (centres undefined)	–	–	53	–	–	·	ABCB1 confirm=–;ABCG2 single pt=–;IgMXP3 fluor=18;CCRF-Adr fluor=–
O=C(CN1C(=O)CN=C(c2ccccc2Cl)c2cc(Cl)ccc21)NCc1ccco1	–	–	–	–	97	·
CC1=NN(c2ccccc2)C(=O)C1/C=C1/C(=O)NC(=O)N(c2cccc(C)c2)C1=O (centres undefined)	–	–	–	–	–	·
O=c1[nH]c(=O)n(Cc2ccccc2)c(O)c1C=Nc1ccc(CN2CCOCC2)cc1	–	–	–	–	–	·
CCCCCn1c(=O)c(C(=O)NCc2ccncc2)c(O)c2ccccc21	–	–	–	–	–	·
CCCCn1c(=O)c(C(=O)Nc2ccsc2C(=O)OC)c(O)c2ccccc21	–	–	–	–	53	·
Cc1c(C(=O)N2CCC3(CC2)OCCO3)sc2ncnc(N3CCc4ccccc4C3)c12	–	–	–	–	–	·
Cc1cccc(N2C(=O)NC(=O)/C(=C\c3ccc4c(c3)CCCN4Cc3ccccc3)C2=O)c1	–	–	50	–	–	·	ABCB1 confirm=–;ABCG2 single pt=–;IgMXP3 fluor=14;CCRF-Adr fluor=59
CC(C)CN1CCN(Cc2cccc3c2OCO3)CC1CCO (centres undefined)	–	–	–	–	–	·
CC12CN3CN(C1)CC(C)(C3)C2=NO	–	–	–	–	–	·
CC1CC(NC(=O)C2C3CCC(O3)C2C(=O)O)CC(C)(C)C1 (centres undefined)	–	–	–	–	–	·
Cn1cc2c([N+](=O)[O-])cc([N+](=O)[O-])cc2n1	–	–	–	–	100	–
O=C(CN1C2CCC1CC(O)(c1cccnc1)C2)Nc1ccc2c(c1)OCO2 (centres undefined)	–	–	–	–	90	·
CN1C2CCC1CC(OC(=O)c1ccc(Cl)cc1)(C(=O)O)C2 (centres undefined)	–	–	–	–	–	·
O=c1[nH]c(=O)n(-c2ccc(Cl)cc2)c(O)c1C=NCCN1CCCCC1	–	–	–	–	–	·
CCN(CC)C1=NC(=[N+](CC)CC)c2ccccc21	–	–	–	–	100	·
COc1ccc(C2=NCc3nnc(C)n3-c3ccc(Cl)cc32)cc1Cl	–	–	–	–	–	·
O=C(Cn1cc(C(=O)c2ccccc2F)c2ccccc21)NC1CC1	–	–	–	–	–	·
SMILES	WT yeast gro inh	RAM inhibit	ABCB1 block	ABCG2 inh	L major viab	L major 1uM	others
Clc1ccccc1CN1CCN(c2ccccc2Cl)CC1	70	–	–	–	–	·
CN1C(=O)N(C)C(=O)C(CCc2ccncc2)(Cc2ccc3c(c2)OCO3)C1=O	–	–	–	–	65	·
FC(F)(F)c1ccc2c(c1)N(CCCN1CCN(CCCl)CC1)c1ccccc1S2	–	–	–	–	100	–
CN(C)C(=S)SSC(=S)N(C)C	–	–	–	–	101	99
O=C(c1ccc(-c2ccccc2)c(F)c1)C1CCCN(CCO)C1 (centres undefined)	–	–	–	–	99	63
CCOc1cccc(C2NCc3ccccc3-n3cccc32)c1O (centres undefined)	–	–	–	–	–	·
CCCCCSc1cc(OC)c(CCN(C)C)cc1OC	–	–	–	–	100	·
Cc1ccc(-c2nn(Cc3ccccc3)cc2C=O)cc1	–	–	–	–	–	·
COc1ccccc1C1=NCc2nnc(C)n2-c2ccc(Cl)cc21	–	–	–	–	61	–
O=C(Cc1cccs1)N1CCC2(CC1)OCCO2	–	–	–	–	–	·
COc1cccc(C2(O)CCN(CC(=O)Nc3nc(C)cs3)CC2)c1	–	–	–	–	–	·
